This is an account of results in PubChem BioAssay AID652138 (The Scripps Research Institute Molecular Screening Center, 2013).

SMILES strings stand for the structures. Active and inactive are the calls of the source.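 Rule for the calls: active = IC50 at or below 10 µM, the dose giving half-maximal inhibition of the luminescence signal; inactive = IC50 above 10 µM.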

Broadly, the IC50 is the concentration that gives 50% inhibition.

In the experiment the target is Perilipin-5 (Homo sapiens) + 1-acylglycerol-3-phosphate O-acyltransferase ABHD5 (Homo sapiens) (UniProt Q00G26+Q8WTS1). Briefly: ABHD5-PLIN5 binding inhibitors, late-stage follow-up, biochemical, luminescence, dose response, round 3 (AID 652138). As to conditions: split G. princeps luciferase complementation, 4 h. In outline: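 Material: Split Gaussia princeps luciferase complementation, LucC-tagged ABHD5 with LucN-tagged MLDP | Compound dosing: Triplicate 10-point threefold series, top nominal 40 µM | Incubation: 4 h at 25 °C plus 30 min readout step | Technique: Coelenterazine luminescence | Control set: DMSO as low control, 25 µM trans-chalcone as high control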
Perilipin-5 (Homo sapiens) + 1-acylglycerol-3-phosphate O-acyltransferase ABHD5 (Homo sapiens), sequence (Q00G26 whole entry, looked up): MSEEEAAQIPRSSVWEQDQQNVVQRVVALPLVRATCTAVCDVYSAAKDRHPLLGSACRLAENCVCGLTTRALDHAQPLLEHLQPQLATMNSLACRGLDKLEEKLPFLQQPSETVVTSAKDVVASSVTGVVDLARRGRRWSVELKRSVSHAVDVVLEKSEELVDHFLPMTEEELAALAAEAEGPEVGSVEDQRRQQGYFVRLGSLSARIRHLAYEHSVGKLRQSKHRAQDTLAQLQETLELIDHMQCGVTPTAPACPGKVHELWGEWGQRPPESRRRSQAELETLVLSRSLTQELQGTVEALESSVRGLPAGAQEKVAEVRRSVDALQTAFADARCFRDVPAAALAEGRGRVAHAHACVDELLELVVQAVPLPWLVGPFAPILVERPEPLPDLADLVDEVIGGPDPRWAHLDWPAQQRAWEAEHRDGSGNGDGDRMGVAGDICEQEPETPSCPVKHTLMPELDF
Perilipin-5 (Homo sapiens) + 1-acylglycerol-3-phosphate O-acyltransferase ABHD5 (Homo sapiens), sequence (Q8WTS1 whole entry, looked up): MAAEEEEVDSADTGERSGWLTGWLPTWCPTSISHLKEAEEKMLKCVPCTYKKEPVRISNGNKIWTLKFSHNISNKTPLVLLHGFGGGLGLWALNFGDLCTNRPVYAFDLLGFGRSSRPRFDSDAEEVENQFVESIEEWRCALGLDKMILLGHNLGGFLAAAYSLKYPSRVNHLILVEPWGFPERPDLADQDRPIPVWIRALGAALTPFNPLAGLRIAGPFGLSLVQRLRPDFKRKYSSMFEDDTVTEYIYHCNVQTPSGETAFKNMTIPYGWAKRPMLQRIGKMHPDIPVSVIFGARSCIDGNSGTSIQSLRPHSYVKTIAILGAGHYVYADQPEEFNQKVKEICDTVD

As to `CCCCCCCNC(=O)Nc1ccc2c(c1)N(C)C(=O)c1ccccc1S2`, the IC50 was 7.78 µM.
On to `CN1C(=O)c2ccccc2Sc2ccc(NC(=O)NCCCc3ccccc3)cc21`, for which the IC50 is 4.04 µM.
The same measure for `CCCCNC(=O)Nc1ccc2c(c1)N(C)C(=O)c1ccccc1S2`: “inactive”; for `CCCCCNC(=O)Nc1ccc2c(c1)N(C)C(=O)c1ccccc1S2`: 3.32 µM.
Turning to `Cc1ccc2c(CC(=O)N3CCN(S(=O)(=O)c4ccc5c(c4)OCCO5)CC3)coc2c1`, the IC50 result is “inactive”.
The same measure for `CCCCCCNC(=O)Nc1ccc2c(c1)N(C)C(=O)c1ccccc1S2`: 4.71 µM.
